Data: ChEMBL document CHEMBL1150768, “Conformationally constrained analogues of N-(piperidinyl)-5-(4-chlorophenyl)-1-(2,4- dichlorophenyl)-4-methyl-1H-pyrazole-3-carboxamide (SR141716): design, synthesis, computational analysis, and biological evaluations” (J Med Chem, 2008)

Columns and labels:
Cannabinoid receptor 1 [1] = target: T1, Cannabinoid receptor 1 (Homo sapiens, UniProt P21554); test: biochemical; type: cell-based, CHO-K1
Cannabinoid receptor 1 [2] = target: T1, Cannabinoid receptor 1; test: biochemical; type: cell-based, HEK293
Cannabinoid receptor 2 [3] = target: T2, Cannabinoid receptor 2 (Homo sapiens, UniProt P34972); test: Displacement of [3H]CP-55940 from human CB2 receptor expressed in CHO-K1 cells; type: cell-based
Method in brief: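 Human CB2 expressed in CHO-K1 cell membranes, […]. Nonspecific binding with 10 µM unlabeled agonist. Glass-fiber filtration, then liquid scintillation counting. Duplicates, 3-6 independent experiments.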

Homo sapiens = species on record: Homo sapiens; test: Selectivity for human CB2 receptor over human CB1 receptor
Cannabinoid receptor 2 [4] = target: T2, Cannabinoid receptor 2; test: Binding affinity to CB2 receptor
Method in brief: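 Human CB2 expressed in CHO-K1 cell membranes, […]. Displacement of tritiated agonist radioligand (ca. 130 Ci/mmol, 7.2 nM) in Tris-HCl/EDTA/MgCl2/BSA buffer at pH 7.4, 1 h at 30 °C. Nonspecific binding with 10 µM unlabeled agonist. Glass-fiber filtration, then liquid scintillation counting. Duplicates, 3-6 independent experiments.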

Cannabinoid receptor 1 [5] = target: T1, Cannabinoid receptor 1; test: Binding affinity to CB1 receptor
Method in brief: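 Membranes from HEK-293 cells expressing human CB1. […] incubated with tritiated agonist radioligand (7.2 nM) or [3H]SR141716 (20 nM) in 50 mM Tris-HCl, 1 mM EDTA, 3 mM MgCl2, 5 mg/mL BSA, pH 7.4, for 1 h at 30 °C. Nonspecific binding taken with 10 µM unlabeled ligand. Filtration, then scintillation counting. Duplicates, 3-6 independent experiments.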

T1 sequence (P21554 whole entry): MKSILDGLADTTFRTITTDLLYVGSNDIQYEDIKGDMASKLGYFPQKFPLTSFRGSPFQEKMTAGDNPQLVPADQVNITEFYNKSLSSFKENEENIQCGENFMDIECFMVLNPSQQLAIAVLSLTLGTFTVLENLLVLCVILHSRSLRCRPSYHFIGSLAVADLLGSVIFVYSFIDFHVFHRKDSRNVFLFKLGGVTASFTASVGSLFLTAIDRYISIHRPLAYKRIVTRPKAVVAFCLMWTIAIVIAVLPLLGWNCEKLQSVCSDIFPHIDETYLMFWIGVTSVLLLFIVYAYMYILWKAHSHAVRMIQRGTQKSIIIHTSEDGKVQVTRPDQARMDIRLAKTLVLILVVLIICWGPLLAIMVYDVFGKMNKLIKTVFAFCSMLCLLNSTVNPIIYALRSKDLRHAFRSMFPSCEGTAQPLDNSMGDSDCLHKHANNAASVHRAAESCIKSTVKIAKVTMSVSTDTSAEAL
T2 sequence (P34972 whole entry): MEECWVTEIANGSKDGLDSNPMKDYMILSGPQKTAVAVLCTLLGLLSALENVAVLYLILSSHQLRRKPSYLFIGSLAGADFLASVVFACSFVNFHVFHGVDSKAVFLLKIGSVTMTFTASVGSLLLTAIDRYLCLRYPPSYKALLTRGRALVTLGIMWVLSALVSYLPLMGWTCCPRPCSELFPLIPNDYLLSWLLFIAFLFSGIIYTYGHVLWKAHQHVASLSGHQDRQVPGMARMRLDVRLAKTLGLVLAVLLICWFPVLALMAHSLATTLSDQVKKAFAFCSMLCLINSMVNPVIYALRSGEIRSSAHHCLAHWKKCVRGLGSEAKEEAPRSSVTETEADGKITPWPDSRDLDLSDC

Cc1cc(Cl)cc(C)c1-c1c(C)c(C(=O)NN2CCCCC2)nn1-c1ccc(Cl)cc1Cl
Ki (Cannabinoid receptor 1 [1]): 116 nM
Ki (Cannabinoid receptor 1 [2]): 194 nM
Ki (Cannabinoid receptor 2 [3]): 758 nM

Cc1c(C(=O)NN2CCCCC2)nn2c3ccc(Cl)cc3c3cc(Cl)ccc3c12
Ratio (Homo sapiens): 80

O=C(NN1CCCCC1)c1nn(-c2ccc(Cl)cc2Cl)c2c1CCc1cc(Cl)ccc1-2
Ki (Cannabinoid receptor 2 [4]): 230 nM
Ki (Cannabinoid receptor 1 [5]): 15 nM

Cc1c(C(=O)NN2CCCCC2)nn(-c2ccc(Cl)cc2Cl)c1-c1ccc(Cl)cc1Cl
Ki (Cannabinoid receptor 1 [1]): 17.9 nM
Ki (Cannabinoid receptor 1 [2]): 34.2 nM
Ki (Cannabinoid receptor 2 [3]): 1040 nM

O=C(NN1CCCCC1)c1nn(-c2ccc(Cl)cc2Cl)c2c1CCCCc1cc(Cl)ccc1-2
Ki (Cannabinoid receptor 1 [1]): 14.7 nM
Ki (Cannabinoid receptor 1 [2]): 40.9 nM
Ki (Cannabinoid receptor 2 [3]): 492 nM

Cc1c(C(=O)NN2CCCCC2)nn(-c2c(Cl)cc(Cl)cc2Cl)c1-c1ccc(Cl)cc1Cl
Ki (Cannabinoid receptor 1 [1]): 148 nM
Ki (Cannabinoid receptor 1 [2]): 261 nM
Ki (Cannabinoid receptor 2 [3]): 1110 nM

Cc1cc(Cl)ccc1-c1c(C)c(C(=O)NN2CCCCC2)nn1-c1c(Cl)cc(Cl)cc1Cl
Ki (Cannabinoid receptor 1 [1]): 152 nM
Ki (Cannabinoid receptor 1 [2]): 251 nM
Ki (Cannabinoid receptor 2 [3]): 1780 nM

O=C(NN1CCCCC1)c1nn(-c2ccc(Cl)cc2Cl)c2c1CCCc1cc(Cl)ccc1-2
Ki (Cannabinoid receptor 2 [4]): 20 nM
Ki (Cannabinoid receptor 1 [5]): 0.00035 nM
Ki (Cannabinoid receptor 1 [1]): 5.55 nM
Ki (Cannabinoid receptor 1 [2]): 18.4 nM

Cc1cc(Cl)ccc1-c1c(C)c(C(=O)NN2CCCCC2)nn1-c1ccc(Cl)cc1Cl
Ki (Cannabinoid receptor 1 [1]): 5.83 nM
Ki (Cannabinoid receptor 1 [2]): 16.1 nM
Ki (Cannabinoid receptor 2 [3]): 1120 nM
